This is an account of results in ChEMBL document CHEMBL1828531, “Pyrazol-3-propanoic acid derivatives as novel inhibitors of leukotriene biosynthesis in human neutrophils” (Eur J Med Chem, 2011).

Test [1] addresses T1, Polyunsaturated fatty acid 5-lipoxygenase (Homo sapiens) (UniProt P09917).
T1 sequence (whole entry): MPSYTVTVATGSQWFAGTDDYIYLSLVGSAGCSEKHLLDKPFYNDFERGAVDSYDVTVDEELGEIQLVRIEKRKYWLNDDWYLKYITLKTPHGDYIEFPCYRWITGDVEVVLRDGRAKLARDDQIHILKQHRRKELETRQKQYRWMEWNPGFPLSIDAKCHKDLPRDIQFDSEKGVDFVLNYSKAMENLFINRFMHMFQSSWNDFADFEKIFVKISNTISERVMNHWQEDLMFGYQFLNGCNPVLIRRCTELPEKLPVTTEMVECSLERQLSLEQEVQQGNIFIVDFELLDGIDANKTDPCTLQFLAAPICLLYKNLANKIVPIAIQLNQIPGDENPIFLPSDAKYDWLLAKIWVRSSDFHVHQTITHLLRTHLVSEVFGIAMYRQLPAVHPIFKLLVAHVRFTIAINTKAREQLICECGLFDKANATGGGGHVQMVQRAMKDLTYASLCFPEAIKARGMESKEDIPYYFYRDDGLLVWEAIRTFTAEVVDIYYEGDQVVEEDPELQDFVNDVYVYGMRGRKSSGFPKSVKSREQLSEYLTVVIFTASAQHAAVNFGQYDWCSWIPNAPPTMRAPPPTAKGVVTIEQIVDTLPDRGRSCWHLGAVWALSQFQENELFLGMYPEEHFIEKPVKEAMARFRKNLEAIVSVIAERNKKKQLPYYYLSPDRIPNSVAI
The experiment in a line: Inhibition of 5-Lipoxygenase in arachidonic acid-stimulated human neutrophils assessed as residual activity at 10 uM after 15 mins by HPLC analysis in presence of A23187. The method in brief: (§1)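 Human neutrophils, 5 × 10^6/mL in PBS/glucose/1 mM CaCl2, preincubated 15 min at RT, then 2.5 µM A23187 plus 20 µM AA for 10 min at 37 °C. Methanol stop, PGB1 internal standard, HPLC of LTB4, its all-trans isomers and 5-H(p)ETE. Residual % versus 0.3% DMSO vehicle, mean ± SEM, n = 3–5. IC50 by linear interpolation from 4–5 concentrations.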

The target in test [2] is T1, Polyunsaturated fatty acid 5-lipoxygenase (Homo sapiens). The experiment in a line: Inhibition of recombinant human 5-Lipoxygenase expressed in Escherichia coli lysate assessed as residual activity at 10 uM after 10 mins by HPLC analysis. The method in brief: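 Human 5-LO expressed at 30 °C in E. coli MV1190 (pT3-5LO); lysate 40,000 g supernatant in PBS pH 7.4 with 1 mM EDTA. Preincubated with compound 10 min at 4 °C, warmed 30 s at 37 °C. Started with 2 mM CaCl2 plus 20 µM AA, 10 min at 37 °C. Methanol stop, HPLC. Residual % versus 0.3% DMSO vehicle, n = 3–5.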

Test [3] addresses T2, Polyunsaturated fatty acid 5-lipoxygenase (Homo sapiens, UniProt P09917).
T2 sequence (P09917 whole entry): T1 sequence (whole entry)
Description: Inhibition of 5-Lipoxygenase in arachidonic acid-stimulated human neutrophils after 15 mins by HPLC analysis in presence of A23187. The method in brief: as §1

Regarding `Cc1ccc(-c2cc(CCC(=O)Oc3ccc(Oc4ccc(C(F)(F)F)cc4)cc3)nn2-c2ccc(Cl)nn2)cc1`, the Activity worked out at 86.5% in test [1] and 95% in test [2].
`CCS(=O)(=O)N1CCN(C(=O)CCc2cc(-c3ccc(C)cc3)n(-c3ccc(Cl)nn3)n2)CC1`: the Activity was 96.3% in test [1] and 93.6% in test [2].
For `O=C(CCc1cc(-c2ccc(F)cc2)n(-c2ccc(Cl)nn2)n1)Oc1ccc(-c2ccsc2)cc1`, in that order: 90.8% and 83.4%.
The corresponding values for `O=C(CCc1cc(-c2ccc(F)cc2)n(-c2ccc(Cl)nn2)n1)Oc1ccc(-n2ccnc2)cc1` are 111% and 71.7%.
What is called IC50 is the concentration at which inhibition is half-maximal. Regarding `COc1ccc(-n2nc(CCC(=O)N3CCN(Cc4ccc(C(C)(C)C)cc4)CC3)cc2-c2ccc(C(F)(F)F)cc2)nn1`, the IC50 in test [3] stood at 8000 nM. For the same compound, the Activity in test [1] was 36.2%; in test [2], 56.1%.
For the compound `CC(C)(C)c1ccc(CN2CCN(C(=O)CCc3cc(-c4ccc(C(F)(F)F)cc4)n(-c4ccc5ccccc5n4)n3)CC2)cc1`, the IC50 in test [3] is 3000 nM. Further, the Activity in test [1] turned out to be 44.5%; in test [2], 87.3%.
The corresponding values for `CC(C)(C)c1ccc(CN2CCN(C(=O)CCc3cc(-c4ccc(C(F)(F)F)cc4)n(-c4ccc(Cl)cc4)n3)CC2)cc1` are 8000 nM, 43.9% and 138%.
Take `O=C(CCc1cc(-c2ccc(C(F)(F)F)cc2)n(-c2ccc(Cl)nn2)n1)Oc1ccc(C2CCCC2)cc1`: the results for the Activity in test [1] and in test [2] were 77.2% and 92%, respectively.
In the case of `CC(C)(C)c1ccc(CN2CCN(C(=O)CCc3cc(-c4ccc(C(F)(F)F)cc4)n(-c4ccc(Cl)nn4)n3)CC2)cc1`, the IC50 in test [3] is 2900 nM. In addition, the Activity is 17.4% in test [1] and 88.9% in test [2].
For the compound `CC(C)(C)c1ccc(OC(=O)CCc2cc(-c3ccc(F)cc3)n(-c3ccc(Cl)nn3)n2)cc1`, the Activity in test [1] is 67.3%; in test [2], 92.7%.
The corresponding values for `Cc1ccc(-c2cc(CCC(=O)Nc3ccc(N4CCOCC4)nc3)nn2-c2ccc(Cl)nn2)cc1` are 106% and 90%.
For `O=C(CCc1cc(-c2ccc(C(F)(F)F)cc2)n(-c2ccc(Cl)nn2)n1)N1CCN(C(=O)c2ccco2)CC1`, in that order: 81.8% and 126%.
`NC(=O)C1CCN(C(=O)CCc2cc(-c3ccc(C(F)(F)F)cc3)n(-c3ccc(Cl)nn3)n2)CC1`: the results for the Activity in test [1] and in test [2] were 104% and 103%, respectively.
On to `Cc1ccc(-c2cc(CCC(=O)N3CCN(CC4CCCO4)CC3)nn2-c2ccc(Cl)nn2)cc1` (stereo unspecified), for which the Activity in test [1] worked out at 86%; in test [2] it was 106%.
For `CC(C)(C)c1ccc(CN2CCN(C(=O)CCc3cc(-c4ccc(F)cc4)n(-c4ccccc4)n3)CC2)cc1`, the IC50 in test [3] was determined as 2500 nM. Also, the Activity in test [1] is 3.7%; in test [2] it was 78.5%.
For `O=C(CCc1cc(-c2ccc(F)cc2)n(-c2ccc(Cl)nn2)n1)N1CCN(C(=O)C2CCCO2)CC1` (stereo unspecified), the Activity was 95% in test [1] and 90.8% in test [2].
For `COc1ccc(-n2nc(CCC(=O)N3CCN(Cc4ccc(C(C)(C)C)cc4)CC3)cc2-c2ccc(C)cc2)nn1`, the IC50 in test [3] stood at 3300 nM. For the same compound, the Activity in test [1] was determined as 27.1%; in test [2], 86.1%.
As to `Cc1ccc(-c2cc(CCC(=O)Oc3ccc(OC(F)(F)F)cc3)nn2-c2ccc(Cl)nn2)cc1`, the Activity in test [1] was found to be 70.5%; in test [2], 116%.
On to `CC(C)(C)c1ccc(CN2CCN(C(=O)CCc3cc(-c4ccc(F)cc4)n(-c4ccc(Cl)cc4)n3)CC2)cc1`, for which, in test [3], the IC50 is 2600 nM. Further, the Activity in test [1] was 13.2%; in test [2], 143%.
The corresponding values for `CC(C)(C)c1ccc(CN2CCN(C(=O)CCc3cc(-c4ccc(F)cc4)n(-c4ccc5ccccc5n4)n3)CC2)cc1` are 2800 nM, 10.4% and 114%.
Regarding `O=C(CCc1cc(-c2ccc(C(F)(F)F)cc2)n(-c2ccc(Cl)nn2)n1)Oc1ccc(-n2cccc2)cc1`, the Activity amounted to 94.1% in test [1] and 90.8% in test [2].
For the compound `CC(C)(C)c1ccc(CN2CCN(C(=O)CCc3cc(-c4ccc(C(F)(F)F)cc4)n(-c4ccccc4)n3)CC2)cc1`, the IC50 in test [3] was found to be 2900 nM. For the same compound, the values for the Activity in test [1] and in test [2] were 12.7% and 109%, respectively.
As for `COc1ccc(-n2nc(CCC(=O)N3CCN(Cc4ccc(C(C)(C)C)cc4)CC3)cc2-c2ccc(F)cc2)nn1`, in test [3], the IC50 was above 10000 nM. The Activity in test [1] came to 50.1%; in test [2], 69.2%.
Consider `CCCCCCCOc1ccc(OC(=O)CCc2cc(-c3ccc(F)cc3)n(-c3ccc(Cl)nn3)n2)cc1`, for which the Activity is 90.1% in test [1] and 86.5% in test [2].
In the case of `Cc1ccc(-c2cc(CCC(=O)N3CCN(Cc4ccc(C(C)(C)C)cc4)CC3)nn2-c2ccc(Cl)cc2)cc1`, the IC50 in test [3] came out at 2900 nM. The Activity in test [1] came to 27.7%; in test [2], 111%.
With `COc1ccc(NC(=O)CCc2cc(-c3ccc(F)cc3)n(-c3ccc(Cl)nn3)n2)cc1`, the Activity in test [1] came to 88.3%; in test [2] it was 91.6%.
Take `Cc1ccc(-c2cc(CCC(=O)N3CCN(Cc4ccc(C(C)(C)C)cc4)CC3)nn2-c2ccc(Cl)nn2)cc1`: the IC50 in test [3] was found to be 2800 nM. Further, the Activity in test [1] was 14.6%; in test [2] it was 107%.
